From ChEMBL document CHEMBL1154181 (J Med Chem, 2009)

system: Mus musculus; assay: Antinociceptive activity against thermal nociception in po dosed CD1 mouse assessed as increase in latency period to elicit jumping or hind paw licking measured after 15 to 90 mins postdose by hot plate method; type: functional

Q: For `CN1CC[C@]23c4c5ccc(O)c4O[C@H]2[C@@H](O)C=C[C@H]3[C@H]1C5` [MORPHINE], which ED50 is on record?
A: 6.9 mg/kg

system: Mus musculus; assay: Antinociceptive activity against radiant heat-induced nociception in icv dosed CD1 mouse assessed as increase in tail withdrawal latency measured after 15 to 120 mins postdose by tail flick test; type: functional
How it was run: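 Male CD-1 mice anesthetized with ketamine-xylazine (80 + 10 mg/kg ip). Dosed into the right lateral ventricle (+2 mm ML, −0.3 mm AP to bregma, 2 mm depth). Tail flick with radiant heat, cut-off 15 s. Latency read at 15–120 min as %MPE.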

Q: Which ED50 does the source give for `C=Cc1c(C)nn(CCCN2CCN(c3ccc(OC)cc3)CC2)c(=O)c1N` here?
A: 12.6 µg

Q: Which ED50 does the source give for `CN1CC[C@]23c4c5ccc(O)c4O[C@H]2[C@@H](O)C=C[C@H]3[C@H]1C5` [MORPHINE] here?
A: 1.1 µg

Q: How did the ED50 turn out when `C=Cc1c(C)nn(CCCN2CCN(c3cccc(OC)c3)CC2)c(=O)c1N` was run?
A: 72.6 µg

Q: `Cc1ccc(N2CCN(CCn3nc(-c4ccccc4)c(-c4csc(C)n4)c(N)c3=O)CC2)cc1` was tested. Which ED50 did it give?
A: 25.1 µg

Q: How did the ED50 turn out when `Cc1ccc(N2CCN(CCCn3nc(-c4ccccc4)c(-c4csc(C)n4)c(N)c3=O)CC2)cc1` was run?
A: 48.3 µg

Q: For `Cc1ccc(N2CCN(CCCn3cc(-c4ccncc4)cc(N)c3=O)CC2)cc1`, which ED50 is on record?
A: 7.6 µg

Q: With `C=Cc1c(C)nn(CCCN2CCC(C)CC2)c(=O)c1N` as the compound, how does the ED50 read?
A: 26.4 µg

Q: `Cc1ccc(N2CCN(CCCn3nc(C)cc(N)c3=O)CC2)cc1` was tested. Which ED50 did it give?
A: 4.9 µg

Q: For `C=Cc1sc(=O)n(CCCN2CCN(c3ccc(C)cc3)CC2)c1C`, which ED50 is on record?
A: 5.1 µg

Q: For `C=Cc1c(C)nn(CCN2CCN(c3ccc(OC)cc3)CC2)c(=O)c1N`, which ED50 is on record?
A: 11.9 µg

Q: `C=Cc1c(C)nn(CCN2CCN(c3ccc(C)cc3)CC2)c(=O)c1N` was tested. Which ED50 did it give?
A: 26.1 µg

Q: For `C=Cc1cnn(CCCN2CCN(c3ccc(C)cc3)CC2)c(=O)c1N`, which ED50 is on record?
A: 25.1 µg

Q: How did the ED50 turn out when `Cc1ccc(N2CCN(CCn3nc(C)c(-c4ccn[nH]4)c(N)c3=O)CC2)cc1` was run?
A: 16.9 µg

Q: For `C=Cc1c(C)nn(C)c(=O)c1NCCN1CCN(c2ccc(C)cc2)CC1`, which ED50 is on record?
A: 24.1 µg

Q: With `C=Cc1c(C)nn(CCCN2CCN(c3cccc(Cl)c3)CC2)c(=O)c1N` as the compound, how does the ED50 read?
A: 23.7 µg

Q: For `C=Cc1c(C)nn(CCCN2CCN(c3ccc(Cl)cc3)CC2)c(=O)c1N`, which ED50 is on record?
A: 15.4 µg

Q: How did the ED50 turn out when `Cc1ccc(N2CCN(CCCn3nc(C)ccc3=O)CC2)cc1` was run?
A: 13.8 µg

Q: `C=Cc1c(C)nn(CCCN2CCN(C)CC2)c(=O)c1N` was tested. Which ED50 did it give?
A: 8.7 µg

Q: How did the ED50 turn out when `C=Cc1c(C)nn(CCCN2CCN(c3cccc(C)c3)CC2)c(=O)c1N` was run?
A: 51.55 µg

system: Mus musculus; assay: Antinociceptive activity against radiant heat-induced nociception in po dosed CD1 mouse assessed as increase in tail withdrawal latency measured after 15 to 120 mins postdose by tail flick test; type: functional
How it was run: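 Male CD-1 mice, 25–30 g; oral dosing. Radiant heat focused 3–4 cm from tail tip of hand-restrained mice; tail withdrawal latency recorded, cutoff 15 s at 15 V. Baseline = mean of three readings 15 min apart; latency at 15–120 min.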

Q: `CN1CC[C@]23c4c5ccc(O)c4O[C@H]2[C@@H](O)C=C[C@H]3[C@H]1C5` [MORPHINE] was tested. Which ED50 did it give?
A: 3.5 mg/kg
